NF-kB expr up: compounds increasing NF-kB expression in human neuronal cells. NF-kB reporter expression; hits give high values. fold change at 12.5 µM. actives 1.6% (n = 190,000); in the data active means fold change above about 3.3
FLuc stim CS: affects firefly luciferase, flagging false hits in luciferase stimulation screens | 200,000 tested, under 10 active | ATPlite luciferase biochemical, luminescence, 10 min; 0 = ATP-free wells, 1 = DMSO control | activation factor at 10 µM | P08659 | AID 1027;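 active means luciferase activation factor, scaled between plate controls, of at least 2 with compound at 10 µM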
Target sequence (P08659 whole entry, looked up): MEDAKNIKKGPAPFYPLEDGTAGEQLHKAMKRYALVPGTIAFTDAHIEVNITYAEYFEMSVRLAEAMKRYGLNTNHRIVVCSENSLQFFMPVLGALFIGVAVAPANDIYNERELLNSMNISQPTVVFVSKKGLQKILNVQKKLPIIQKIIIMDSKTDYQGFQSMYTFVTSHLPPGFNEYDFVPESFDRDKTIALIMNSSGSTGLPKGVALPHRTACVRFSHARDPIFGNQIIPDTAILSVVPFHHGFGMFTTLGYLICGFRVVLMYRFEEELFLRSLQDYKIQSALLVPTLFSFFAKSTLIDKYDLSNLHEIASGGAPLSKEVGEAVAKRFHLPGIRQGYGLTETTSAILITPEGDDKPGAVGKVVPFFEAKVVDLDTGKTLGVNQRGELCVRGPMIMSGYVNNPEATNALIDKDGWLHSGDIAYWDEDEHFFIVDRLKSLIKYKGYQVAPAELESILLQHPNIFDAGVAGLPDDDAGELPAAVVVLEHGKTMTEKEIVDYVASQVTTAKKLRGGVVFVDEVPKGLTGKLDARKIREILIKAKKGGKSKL
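Assay system: Luciferase/luciferin detection reagent, cell-free biochemical luciferase assay / Read-out: luciferase activation / Benchmarks: No-ATP low control, compound-free enzyme-plus-ATP high control / Medium: PBS buffer for ATP / Detection: luminescence measurement of luciferase light output / Schedule: 10 min at ambient temperature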
C8 TRAIL sens: sensitizes caspase-8 expressing cells to TRAIL; NB7+C8 cells + TRAIL, ATPlite viability luminescence; inhibition (viability loss, TRAIL sensitization), % at 10 µM; actives 1% (n = 360,000);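 active means compounds causing at least 50% loss of cell viability in the single-dose screen, relative to plate controls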
PPC-1+TRAIL kill: kills PPC-1 cancer cells in the presence of TRAIL; PPC-1 cells + TRAIL, ATPLite viability luminescence; cell killing (% activity), % at 4 µM or 5 µM; actives 0.41% (n = 220,000); AID 1443;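 active means cell killing above 50% in the first pass at 4 µM, then a duplicate retest at 5 µM averaging 50% or more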
FLuc inhib CS: Photinus pyralis luciferase inhibition counter-screen. actives 1.5% (n = 200,000). ATPLite firefly luciferase biochemical luminescence, 10 min. inhibition, % at 10 µM;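 active means inhibition above about 50% when tested at 10 µM, limit read from the data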
APP 5'UTR act: activates APP 5'UTR luciferase reporter; AID 1276; actives 1% (n = 190,000); SH-SY5Y APP 5'UTR luciferase reporter, luminescence; zero percent = DMSO vehicle wells; activation, % at 2 µM;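 active means activation above a set limit, based on mean plus 3 SD of controls, cut at about 140% in these data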
Large screens that a line does not name were inactive. Compounds with a hit are over-represented: about 2.2% of the library has one in this group of screens.

O=C(c1ccccc1)c1cnc(-c2ccccc2)s1	NF-kB expr up 9.9, FLuc inhib CS 55, APP 5'UTR act 157
CCC(c1nnnn1-c1c(C)cccc1C)N1CCCN(Cc2ccc(F)cc2)CC1 (centres undefined)	none (no result: NF-kB expr up, FLuc stim CS, PPC-1+TRAIL kill, FLuc inhib CS, APP 5'UTR act)
O/N=C1\CC/C(=N\O)c2nn(-c3ccccc3Cl)nc21	none
OCC1CSC(=S)N1Cc1ccccc1 (centres undefined)	none (no result: NF-kB expr up, FLuc stim CS, PPC-1+TRAIL kill, FLuc inhib CS, APP 5'UTR act)
O=C(Nc1ccc(N2CCCCC2)c(Cl)c1)c1ncn[nH]1	FLuc inhib CS 57
CC1(C(=O)NCCc2ccccc2)Cc2c(-c3ccc(C(N)=O)cc3)ccnc2O1 (centres undefined)	none (no result: NF-kB expr up, FLuc stim CS, PPC-1+TRAIL kill, FLuc inhib CS, APP 5'UTR act)
O=C(Cc1nc(=O)c2ccccc2s1)Nc1ccccc1	NF-kB expr up 5.8, APP 5'UTR act 189
O=C(O)c1cccc(N/N=C/c2cn(-c3ccccc3)nc2-c2cccs2)c1	FLuc inhib CS 54
Cc1cccc(Cn2ncc(Cl)c(Cl)c2=O)c1	C8 TRAIL sens 54 (no result: APP 5'UTR act)
COc1ccc(N(C(=O)c2ccco2)C(C(=O)NC2CCCCC2)c2cccs2)cc1OC (centres undefined)	none
CCOc1ccc(C2=NNC(c3cccs3)=Nc3ccc(OC)cc32)cc1	NF-kB expr up 6.4
Cc1ccc(-n2nc3c(n2)/C(=N/O)CC/C3=N\O)cc1	NF-kB expr up 4.7, FLuc inhib CS 67
Clc1ccccc1/C=N/NC1=Nc2cccc3cccc1c23	APP 5'UTR act 171
COc1ccc(-c2csc(Nc3ccc(Oc4ccccc4)cc3)n2)cc1	none (no result: NF-kB expr up, FLuc stim CS, PPC-1+TRAIL kill, FLuc inhib CS, APP 5'UTR act)
O=C(C[C@H]1C/C=C\C[C@H](NC(=O)OCC2c3ccccc3-c3ccccc32)C(=O)O[C@H](c2ccccc2)CNC1=O)N[C@H](CO)Cc1ccccc1	C8 TRAIL sens 85 (no result: NF-kB expr up, FLuc stim CS, PPC-1+TRAIL kill, FLuc inhib CS, APP 5'UTR act)
CCOC(=O)C1CCCN(C(=O)c2ccc(F)c(C)c2)CC1 (centres undefined)	none (no result: NF-kB expr up, FLuc stim CS, PPC-1+TRAIL kill, FLuc inhib CS, APP 5'UTR act)
COc1ccc(N2CCN(C(=O)/C=C/[C@H]3O[C@@H](n4ccc(=O)[nH]c4=O)[C@H](O)[C@@H]3O)CC2)cc1	none (no result: NF-kB expr up, FLuc stim CS, PPC-1+TRAIL kill, FLuc inhib CS, APP 5'UTR act)
O=C1C(=C(I)I)c2ccccc2-c2ccccc21	C8 TRAIL sens 94 (no result: NF-kB expr up, FLuc stim CS, PPC-1+TRAIL kill, FLuc inhib CS, APP 5'UTR act)
O=C(/C=C/c1ccc2c(c1)OCO2)c1ccc(F)cc1	none
CCN(CC(=O)Nc1ccc(NC(C)=O)cc1)C(=O)C1CC1	none (no result: NF-kB expr up, FLuc stim CS, PPC-1+TRAIL kill, FLuc inhib CS, APP 5'UTR act)
Cc1ccc(C(=O)N/N=C/c2ccc3c(c2)OCO3)o1	FLuc inhib CS 69
Cc1ccc(C(=O)/C=C/c2ccccc2)o1	FLuc inhib CS 72
Cc1ccc(C)c(C(=O)Cn2ncc(Cl)c(Cl)c2=O)c1	C8 TRAIL sens 97
Cc1noc(C)c1C(=O)Nc1cccnc1	none
OC[C@@H]1CN(Cc2ccc(-c3ccccc3)cc2)C[C@H](n2cnc3c(NCc4ccncc4)ncnc32)O1	none (no result: NF-kB expr up, FLuc stim CS, PPC-1+TRAIL kill, FLuc inhib CS, APP 5'UTR act)
O=C(O)c1cccc2c1C(=O)c1ccccc1-2	none (no result: NF-kB expr up, FLuc stim CS, FLuc inhib CS, APP 5'UTR act)
Cc1nn(C)c(C)c1CNC(=O)Nc1cccc(Cl)c1	NF-kB expr up 4.6
O=[N+]([O-])c1c(Nc2cccc(O)c2)cc(Cl)c2nonc12	C8 TRAIL sens 59 (no result: NF-kB expr up, FLuc stim CS, PPC-1+TRAIL kill, FLuc inhib CS, APP 5'UTR act)
CCCSc1nsc(NC(=O)CC)n1	NF-kB expr up 3.7
CC(C)(C)N/N=C/c1c(O)n(-c2ccc(Cl)cn2)c(=O)c2ccccc12	none
Cc1oc(-c2cccc(Cl)c2)nc1CN1CCC(C(=O)NCCCN2CCCC2=O)CC1	none
COc1ccc(-c2nc(-c3ccc(NC(=O)c4ccncc4)cc3)no2)cc1OC	C8 TRAIL sens 66
Cc1cc(Cl)ccc1Oc1ncc(-c2ccc(Cl)cc2)cn1	none
O=C(Cc1ccccc1)Nc1nc2ccccc2s1	NF-kB expr up 7.1
Cc1c(Br)cccc1NC(=O)C1(C)CCN1CCc1ccccc1 (centres undefined)	none (no result: NF-kB expr up, FLuc stim CS, PPC-1+TRAIL kill, FLuc inhib CS, APP 5'UTR act)
CCn1c(-c2cc(-c3ccc(C)cc3)nc3ccccc23)n[nH]c1=S	none
Clc1ccc(OCc2nc(-c3ccccn3)no2)c(Br)c1	C8 TRAIL sens 52, FLuc inhib CS 70, APP 5'UTR act 138
Cc1ccc(OCc2nnn(CC(=O)NS(=O)(=O)c3c(C)noc3C)c2-c2ccccc2)cc1	none (no result: NF-kB expr up, FLuc stim CS, PPC-1+TRAIL kill, FLuc inhib CS, APP 5'UTR act)
CCOc1ccc(C2=NNC(c3cccnc3)=Nc3ccc(OC)cc32)cc1	none
Cc1ccc(C(=O)NN=Cc2ccc3c(c2)OCO3)cc1	none (no result: NF-kB expr up, FLuc stim CS, PPC-1+TRAIL kill, FLuc inhib CS, APP 5'UTR act)
O=C(/C=C/c1ccc2c(c1)OCO2)c1ccc[nH]1	FLuc inhib CS 76, APP 5'UTR act 188
O=C(NCc1ccc(F)cc1)c1cc(C2CCCCN2S(=O)(=O)c2ccc(F)cc2F)on1 (centres undefined)	none (no result: NF-kB expr up, FLuc stim CS, PPC-1+TRAIL kill, FLuc inhib CS, APP 5'UTR act)
O=C(Nc1ccc(N2CCCC2)c(Cl)c1)c1ccco1	NF-kB expr up 8.3, C8 TRAIL sens 55, FLuc inhib CS 77, APP 5'UTR act 286

Assay outcomes (PubChem)
